In test [1] the target is T1, GABA-A receptor; alpha-5/beta-3/gamma-2 (Homo sapiens, UniProt P18507+P28472+P31644).
T1 sequence (P18507 whole entry): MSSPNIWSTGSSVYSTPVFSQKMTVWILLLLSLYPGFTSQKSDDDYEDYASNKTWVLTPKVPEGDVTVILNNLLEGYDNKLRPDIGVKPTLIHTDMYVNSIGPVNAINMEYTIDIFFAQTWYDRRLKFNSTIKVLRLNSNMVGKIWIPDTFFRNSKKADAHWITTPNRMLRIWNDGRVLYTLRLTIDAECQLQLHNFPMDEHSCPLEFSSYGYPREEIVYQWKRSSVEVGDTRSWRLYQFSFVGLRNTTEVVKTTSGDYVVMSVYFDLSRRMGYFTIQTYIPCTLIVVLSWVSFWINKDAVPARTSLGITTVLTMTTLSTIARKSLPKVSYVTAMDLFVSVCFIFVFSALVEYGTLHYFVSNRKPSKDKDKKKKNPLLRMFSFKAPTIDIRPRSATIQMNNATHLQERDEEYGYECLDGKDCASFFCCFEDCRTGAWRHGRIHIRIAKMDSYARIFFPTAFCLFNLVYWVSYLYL
T1 sequence (P28472 whole entry): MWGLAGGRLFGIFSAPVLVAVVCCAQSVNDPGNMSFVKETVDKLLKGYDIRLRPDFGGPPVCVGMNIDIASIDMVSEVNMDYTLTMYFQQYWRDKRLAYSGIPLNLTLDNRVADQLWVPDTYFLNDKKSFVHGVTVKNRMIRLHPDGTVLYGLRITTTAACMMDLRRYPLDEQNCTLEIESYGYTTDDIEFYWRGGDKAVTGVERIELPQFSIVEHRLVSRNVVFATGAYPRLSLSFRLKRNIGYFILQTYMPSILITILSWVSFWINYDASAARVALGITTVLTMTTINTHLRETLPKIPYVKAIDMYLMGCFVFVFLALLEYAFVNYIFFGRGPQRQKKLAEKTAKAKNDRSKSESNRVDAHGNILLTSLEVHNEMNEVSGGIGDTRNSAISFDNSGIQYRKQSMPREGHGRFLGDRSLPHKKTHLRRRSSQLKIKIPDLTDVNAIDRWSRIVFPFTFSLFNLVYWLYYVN
T1 sequence (P31644 whole entry): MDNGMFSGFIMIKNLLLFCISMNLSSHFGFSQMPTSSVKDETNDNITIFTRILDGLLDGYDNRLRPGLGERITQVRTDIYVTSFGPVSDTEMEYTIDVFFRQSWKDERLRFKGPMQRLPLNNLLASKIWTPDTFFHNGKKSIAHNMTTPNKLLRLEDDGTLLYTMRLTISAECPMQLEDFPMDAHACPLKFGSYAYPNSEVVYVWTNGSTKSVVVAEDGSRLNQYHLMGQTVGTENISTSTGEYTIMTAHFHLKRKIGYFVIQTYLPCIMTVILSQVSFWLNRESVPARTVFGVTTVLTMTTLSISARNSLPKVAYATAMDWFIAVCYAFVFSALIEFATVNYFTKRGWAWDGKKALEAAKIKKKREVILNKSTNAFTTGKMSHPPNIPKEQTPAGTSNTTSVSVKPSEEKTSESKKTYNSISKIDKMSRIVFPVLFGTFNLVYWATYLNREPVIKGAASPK
In words: Binding affinity to GABAA alpha-5-beta-3-gamma-2 receptor. It counts as protein-complex assay.

Test [2] deals with T2, GABA-A receptor; alpha-6/beta-3/gamma-2 (Homo sapiens, UniProt P18507+P28472+Q16445). Description: Binding affinity to GABAA alpha-6-beta-3-gamma-2 receptor. It counts as protein-complex assay.
T2 sequence (Q16445 whole entry, one chain of several): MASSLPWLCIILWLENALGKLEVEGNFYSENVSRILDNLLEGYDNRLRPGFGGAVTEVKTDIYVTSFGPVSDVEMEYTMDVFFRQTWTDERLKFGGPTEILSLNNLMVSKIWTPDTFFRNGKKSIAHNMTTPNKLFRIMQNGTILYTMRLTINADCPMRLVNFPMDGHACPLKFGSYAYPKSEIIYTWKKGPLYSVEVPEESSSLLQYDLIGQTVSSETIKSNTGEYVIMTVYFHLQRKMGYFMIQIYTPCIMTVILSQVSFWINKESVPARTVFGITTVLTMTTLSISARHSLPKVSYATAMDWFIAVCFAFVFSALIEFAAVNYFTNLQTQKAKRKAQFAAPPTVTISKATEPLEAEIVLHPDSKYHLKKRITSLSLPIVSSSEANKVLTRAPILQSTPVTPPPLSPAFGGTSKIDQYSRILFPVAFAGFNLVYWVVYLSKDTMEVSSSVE
The target in test [3] is T3, GABA-A receptor; alpha-2/beta-3/gamma-2 (Homo sapiens, UniProt P18507+P28472+P47869).
T3 sequence (P18507 whole entry): T1 sequence (P18507 whole entry)
T3 sequence (P28472 whole entry): T1 sequence (P28472 whole entry)
T3 sequence (P47869 whole entry): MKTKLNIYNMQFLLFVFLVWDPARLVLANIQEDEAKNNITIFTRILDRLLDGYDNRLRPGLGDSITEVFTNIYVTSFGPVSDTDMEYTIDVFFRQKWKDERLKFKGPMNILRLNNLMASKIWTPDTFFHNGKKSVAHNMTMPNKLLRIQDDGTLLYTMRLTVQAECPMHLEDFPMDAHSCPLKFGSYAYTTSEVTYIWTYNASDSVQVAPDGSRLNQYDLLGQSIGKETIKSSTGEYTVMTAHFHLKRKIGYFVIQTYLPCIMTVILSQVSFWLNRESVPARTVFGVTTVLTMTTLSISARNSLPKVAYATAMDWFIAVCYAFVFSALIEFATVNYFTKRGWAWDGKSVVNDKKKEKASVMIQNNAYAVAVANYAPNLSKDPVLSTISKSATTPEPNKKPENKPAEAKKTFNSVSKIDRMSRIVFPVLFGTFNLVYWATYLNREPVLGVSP
Description: Binding affinity to GABAA alpha-2-beta-3-gamma-2 receptor.

For test [4], the target named is T4, Gamma-aminobutyric acid receptor subunit alpha-3 (Homo sapiens, UniProt P18507+P28472+P34903).
T4 sequence (P34903 whole entry): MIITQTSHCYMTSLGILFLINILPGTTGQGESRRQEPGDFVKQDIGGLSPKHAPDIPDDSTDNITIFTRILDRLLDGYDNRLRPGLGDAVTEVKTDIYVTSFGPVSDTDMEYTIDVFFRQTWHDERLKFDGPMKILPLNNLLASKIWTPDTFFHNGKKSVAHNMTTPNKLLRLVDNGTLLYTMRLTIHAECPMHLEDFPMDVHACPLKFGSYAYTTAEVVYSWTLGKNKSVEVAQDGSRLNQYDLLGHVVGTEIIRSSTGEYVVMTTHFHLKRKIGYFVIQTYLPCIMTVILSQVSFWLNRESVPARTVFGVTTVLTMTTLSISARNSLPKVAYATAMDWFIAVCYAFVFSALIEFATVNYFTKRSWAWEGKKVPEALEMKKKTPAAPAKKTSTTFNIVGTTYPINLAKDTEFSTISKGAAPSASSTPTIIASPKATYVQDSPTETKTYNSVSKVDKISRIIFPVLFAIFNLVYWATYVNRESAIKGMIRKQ
In words: Binding affinity to GABAA alpha-3-beta-3-gamma-2 receptor.

The target in test [5] is T5, GABA-A receptor; alpha-1/beta-3/gamma-2 (Homo sapiens, UniProt P14867+P18507+P28472).
T5 sequence (P14867 whole entry): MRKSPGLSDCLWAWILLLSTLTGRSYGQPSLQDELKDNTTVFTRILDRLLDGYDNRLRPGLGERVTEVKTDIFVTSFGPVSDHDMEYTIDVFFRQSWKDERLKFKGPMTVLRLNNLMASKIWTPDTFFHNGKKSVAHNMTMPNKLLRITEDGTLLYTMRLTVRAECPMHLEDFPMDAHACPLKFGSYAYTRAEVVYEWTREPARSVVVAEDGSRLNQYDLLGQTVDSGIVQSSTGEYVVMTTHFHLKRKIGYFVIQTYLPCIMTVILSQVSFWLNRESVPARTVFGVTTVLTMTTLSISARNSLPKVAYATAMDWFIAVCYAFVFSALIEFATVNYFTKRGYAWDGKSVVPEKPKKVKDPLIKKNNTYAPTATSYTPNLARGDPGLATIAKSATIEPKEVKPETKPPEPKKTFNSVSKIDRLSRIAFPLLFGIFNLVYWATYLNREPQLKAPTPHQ
T5 sequence (P18507 whole entry): T1 sequence (P18507 whole entry)
T5 sequence (P28472 whole entry): T1 sequence (P28472 whole entry)
In words: Binding affinity to GABAA alpha-1-beta-3-gamma-2 receptor. It counts as protein-complex assay.

The target in test [6] is T6, GABA A receptor alpha-4/beta-3/gamma-2 (Homo sapiens, UniProt P18507+P28472+P48169). Description: Binding affinity to GABAA alpha-4-beta-3-gamma-2 receptor. The class given is protein-complex assay.
T6 sequence (P48169 whole entry, one chain of several): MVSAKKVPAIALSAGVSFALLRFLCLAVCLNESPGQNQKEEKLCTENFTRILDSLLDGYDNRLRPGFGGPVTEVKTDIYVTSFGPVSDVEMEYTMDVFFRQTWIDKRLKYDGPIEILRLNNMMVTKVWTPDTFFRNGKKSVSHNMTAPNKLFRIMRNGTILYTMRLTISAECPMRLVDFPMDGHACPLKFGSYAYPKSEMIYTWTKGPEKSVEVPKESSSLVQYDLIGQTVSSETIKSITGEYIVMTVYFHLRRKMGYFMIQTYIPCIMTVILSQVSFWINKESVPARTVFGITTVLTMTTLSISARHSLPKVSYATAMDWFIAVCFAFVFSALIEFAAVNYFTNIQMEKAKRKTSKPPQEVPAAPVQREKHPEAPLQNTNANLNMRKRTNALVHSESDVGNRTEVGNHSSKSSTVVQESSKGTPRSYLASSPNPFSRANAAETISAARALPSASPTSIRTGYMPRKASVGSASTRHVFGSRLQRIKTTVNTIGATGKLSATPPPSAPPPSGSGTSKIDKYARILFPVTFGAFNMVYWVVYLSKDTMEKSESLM
Test [7] has as its target T3, GABA-A receptor; alpha-2/beta-3/gamma-2. In words: Activity at alpha-2-beta-3-gamma-2 GABAA receptor expressed in Xenopus oocytes assessed as inhibition in GABA-induced current by voltage clamp assay. It counts as cell-based, Oocyte. A digest of the protocol: (§1)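 cRNA for alpha and beta3 subunits (0.0065 ng/nL) plus gamma2 (0.032 ng/nL) injected into Xenopus oocytes, 50 nL each, recorded after ≥36 h. Two-electrode voltage clamp at -60 mV, room temperature, in Xenopus Ringer's pH 7.4. Drug (final 0.1% DMSO) preapplied 30 s, then coapplied with GABA at about EC20 until peak. Current normalized to response without drug.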

The target of test [8] is T1, GABA-A receptor; alpha-5/beta-3/gamma-2. In words: Activity at alpha-5-beta-3-gamma-2 GABAA receptor expressed in Xenopus oocytes assessed as inhibition in GABA-induced current by voltage clamp assay. The class given is cell-based, Oocyte. A digest of the protocol: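 cRNA-injected Xenopus oocytes (α5, β3 transcripts 0.0065 ng/nL, γ2 0.032 ng/nL; 50 nL), defolliculated after ≥36 h; two-electrode voltage clamp at −60 mV, room temperature, in Xenopus Ringer's pH 7.4. Ligand (1 µM; 0.1% DMSO final) preapplied 30 s, then coapplied with GABA at EC20 until peak; current change versus GABA alone.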

For test [9], the target named is T2, GABA-A receptor; alpha-6/beta-3/gamma-2. Description: Activity at alpha-6-beta-3-gamma-2 GABAA receptor expressed in Xenopus oocytes assessed as inhibition in GABA-induced current by voltage clamp assay. The class given is cell-based, Oocyte. A digest of the protocol: as §1
Test [10] has as its target T6, GABA A receptor alpha-4/beta-3/gamma-2. Description: Activity at alpha-4-beta-3-gamma-2 GABAA receptor expressed in Xenopus oocytes assessed as inhibition in GABA-induced current by voltage clamp assay. It counts as cell-based, Oocyte. A digest of the protocol:
as §1

Test [11] concerns the target T5, GABA-A receptor; alpha-1/beta-3/gamma-2. Description: Activity at GABAA alpha-1-beta-3-gamma-2 receptor expressed in Xenopus oocytes assessed as inhibition of GABA-induced current by voltage clamp assay. It counts as cell-based, Oocyte. The method in brief:
as §1

For test [12], the system named is Mus musculus. Description: Impairment of contextual memory in C57BL/6J mouse at 30 mg/kg, ip. The class given is functional, organism-based. Also on record: dose 30 mg/kg. A digest of the protocol: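 Male C57Bl/6 mice aged 7–12 weeks, given an ip injection in 0.9% saline containing 2.5% encapsin, 20 min before training. Training was 4 min in the chamber, then three 33 s tones (85 dB, 2.9 kHz), each ending in a 0.75 mA shock for 3 s, 1 min apart. Twenty-four hours later, freezing was scored during a 4 min context test without shock.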

The test system of test [13] is Mus musculus. Description: Effect on spontaneous locomotor activity in C57BL/6J mouse at 30 mg/kg, ip by automated assessment. It counts as functional. As to conditions: route intraperitoneal. A digest of the protocol: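 Male C57Bl/6 mice given 30 mg/kg ip, compared with vehicle-injected mice. Spontaneous locomotor activity was recorded automatically over a 40 min observation period after injection.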

The source made the active and inactive calls. The calls are words filed in the database; no cut-off is given here.

For the compound `CN1CC2C(C(=O)OC(C)(C)C)=NCN2c2ccc(C#C[Si](C)(C)C)cc2C1=O` (stereo not drawn), the inhibition constant (Ki) in test [1] is 2.61 nM; in [2], 58.6 nM; in test [3] it was 143 nM; in test [4], 255 nM; in [5] it was 197 nM; in test [6] it was 2.61 nM.
Turning to `C#Cc1ccc2c(c1)C(=O)N(C)Cc1c(C(=O)OC(C)(C)C)ncn1-2`, the EC50 in test [7] came to 95500 nM; in test [8], 9800 nM; in test [9], 51700 nM; in [10], 324000 nM; in test [11] it was 74400 nM.
For the compound `C#Cc1ccc2c(c1)C(c1ccccc1)=N[C@H](C)c1c(C(=O)OCC)ncn1-2`, the outcome in the test on Mus musculus [12] was Active. In the test with Mus musculus [13], this compound came in with an Activity of 1026.

Broadly, the Ki is the dissociation constant of the complex between target and ligand, obtained from inhibition or displacement. Lower therefore signals a stronger hold on the target. As usually defined, the EC50 is the concentration needed to bring the measured effect to its halfway point.

Values taken from ChEMBL document CHEMBL1157475, “Selective influence on contextual memory: physiochemical properties associated with selectivity of benzodiazepine ligands at GABAA receptors containing the alpha5 subunit” (J Med Chem, 2008).
